Drawing on ChEMBL document CHEMBL1795307, “Synthesis and anti-inflammatory activity of some novel 3-phenyl-N-[3-(4-phenylpiperazin-1yl)propyl]-1H-pyrazole-5-carboxamide derivatives” (2011), this text covers Activity for eight molecules.

Type in all cases: functional
The test system of test [1] is Rattus norvegicus. Put plainly: Antiinflammatory activity against carrageenan-induced paw edema in rat at 100 mg/kg, po administered 1 hr before carrageenan challenge measured after 2 hrs relative to control. The essentials:
(§1)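 Rats of either sex (130–180 g), fasted ≥16 h with water available, six per group. Compound given orally in 1% CMC solution 1 h before 0.1 mL of 1% carrageenan suspension injected into hind paw; controls received vehicle. Paw volume read by mercury-displacement plethysmometer before and 1, 2, 3, 4 h after carrageenan. Percent inhibition from mean paw-volume increase versus control.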
For orientation: Carrageenan injected into the paw causes an acute inflammation.

For test [2], the system named is Rattus norvegicus. Put plainly: Antiinflammatory activity against carrageenan-induced paw edema in rat at 100 mg/kg, po administered 1 hr before carrageenan challenge measured after 1 hr relative to control. The essentials:
as §1

Test [3] has as its system Rattus norvegicus. Kind of test: Antiinflammatory activity against carrageenan-induced paw edema in rat at 100 mg/kg, po administered 1 hr before carrageenan challenge measured after 3 hrs relative to control. The procedure, abridged: as §1
The subject of test [4] is Rattus norvegicus. Kind of test: Antiinflammatory activity against carrageenan-induced paw edema in rat at 100 mg/kg, po administered 1 hr before carrageenan challenge measured after 4 hrs relative to control. The essentials:
as §1

As to `O=C(NCCCN1CCN(c2ccccc2)CC1)c1cc(-c2ccccc2)n[nH]1`, the Activity with Rattus norvegicus [1] is given as 55.5%; in the test with Rattus norvegicus [2], 47.3%; in the test with Rattus norvegicus [3], 61.9%; in the test with Rattus norvegicus [4], 58.8%.
The like results for `COc1ccc(-c2cc(C(=O)NCCCN3CCN(c4ccccc4)CC3)[nH]n2)cc1` were, in that order, 69.4%, 55.2%, 75% and 70%.
The corresponding values for `COc1cccc(-c2cc(C(=O)NCCCN3CCN(c4ccccc4)CC3)[nH]n2)c1` are 62.5%, 52.6%, 65.2% and 64.4%.
The corresponding values for `Cc1ccc(-c2cc(C(=O)NCCCN3CCN(c4ccccc4)CC3)[nH]n2)cc1` are 55.5%, 60.5%, 67.3% and 63.3%.
With `Cc1cccc(-c2cc(C(=O)NCCCN3CCN(c4ccccc4)CC3)[nH]n2)c1`, the Activity was determined as 65.2% in the test on Rattus norvegicus [1], 60.5% in the test on Rattus norvegicus [2], 70.6% with Rattus norvegicus [3] and 70% in the test with Rattus norvegicus [4].
The like results for `O=C(NCCCN1CCN(c2ccccc2)CC1)c1cc(-c2ccc([N+](=O)[O-])cc2)n[nH]1` were, in that order, 75.6%, 53.9%, 76% and 72.2%.
The like results for `O=C(NCCCN1CCN(c2ccccc2)CC1)c1cc(-c2cccc([N+](=O)[O-])c2)n[nH]1` were, in that order, 75%, 67%, 78% and 75.5%.
For `CC(C)Cc1ccc(C(C)C(=O)O)cc1` (stereo unspecified) [IBUPROFEN], the Activity in the test with Rattus norvegicus [2] is 42.1%; in the test with Rattus norvegicus [3] it was 72.8%; with Rattus norvegicus [4] it was 63.3%.
